Results: the array DNA melting data of Ke et al. (doi:10.1101/2024.01.08.574731)

What was measured:
[1] = folding enthalpy; higher = less favourable; fluorescence melt of hairpins on a sequencing array, two-state fit; conditions: sodium 0.088 M
In short: (§1)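 On a sequenced MiSeq flow cell, library hairpins with annealed Cy3 and quencher oligos were imaged for Cy3 fluorescence in 2.5 °C steps up to 60 °C, in 50 mM Na-HEPES pH 8.0, 25 mM NaCl. Normalisation used pre-quench Cy3 and control constructs. Bootstrapped two-state fits gave melting temperature and folding enthalpy, combined by inverse variance across four replicates and with fitted temperatures raised by 9.35 °C to match UV melts.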

[2] = melting temperature; fluorescence melt of hairpins on a sequencing array, two-state fit, raised by 9.35 °C to match UV melts; conditions: sodium 0.088 M
In short: as §1

Row | Sequence | folding enthalpy [1] | Tm [2]
1 | GAATTGCGAAAGCAGTTC (((.(((....))).))) | -30.3 kcal/mol | 51.5 °C
2 | GAATTGGAAACAATTC ((((((....)))))) | -35.6 kcal/mol | 47.3 °C
3 | GAATTGGGAAACCAACTC ((.((((....)))).)) | -10.9 kcal/mol | 26 °C
4 | GAATTGGGAAACTGATTC ((((..(....)..)))) | -13.2 kcal/mol | 25.6 °C
5 | GAATTTGGAAACAAGTTC (((.(((....))).))) | -28.8 kcal/mol | 33.8 °C
6 | GAATTTGGAAACGAATTC (((((.(....).))))) | -35.8 kcal/mol | 38.8 °C
7 | GACAAACCGAAAGGTGTC (((..(((....)))))) | -19.8 kcal/mol | 43.2 °C
8 | GACAAACGAAAGTTAGTC (((.(((....))).))) | -30.9 kcal/mol | 44.3 °C
9 | GACAAAGGAAACTTCGTC (((.(((....))).))) | -17 kcal/mol | 26.7 °C
10 | GACAAAGGAAACTTTGCC (.(((((....))))).) | -21.6 kcal/mol | 33.3 °C
11 | GACAACGAAAGTTAGTC ((((((....))).))) | -24.7 kcal/mol | 42.4 °C
12 | GACAACGAAAGTTCGGTC ((((((....)))..))) | -17.7 kcal/mol | 30.7 °C
13 | GACAACGAAAGTTCGTC ((((((....))).))) | -21 kcal/mol | 42.6 °C
14 | GACAACGAAAGTTGTC ((((((....)))))) | -24.8 kcal/mol | 67.9 °C
15 | GACAACGAAAGTTTAGTC ((((((....)))..))) | -16 kcal/mol | 30.4 °C
16 | GACAACGAAAGTTTGGTC ((((((....)))..))) | -16.4 kcal/mol | 32.9 °C
17 | GACAACGAAAGTTTTGTC ((((((....)))..))) | -24.7 kcal/mol | 31.8 °C
18 | GACAACGGAAACGTCGTC (((.(((....))).))) | -29.5 kcal/mol | 43.4 °C
19 | GACAACGGAAACGTTGCC (.(((((....))))).) | -17.4 kcal/mol | 44.9 °C
20 | GACAAGCGAAAGCTCGTC (((.(((....))).))) | -21 kcal/mol | 49.3 °C
21 | GACAAGGGAAACTTTGTC (((((.(....).))))) | -27.1 kcal/mol | 36.9 °C
22 | GACAATGCGAAAGCAGTC (((..(((....)))))) | -14 kcal/mol | 40.4 °C
23 | GACAATGGAAACATCGTC (((.(((....))).))) | -26.4 kcal/mol | 32.5 °C

Row | Sequence | folding enthalpy [1] | Tm [2]
24 | GACACCGAAAGGTAGTC ((((((....))).))) | -22.5 kcal/mol | 50.1 °C
25 | GACACCGAAAGGTCCGTC ((((((....)))..))) | -16.9 kcal/mol | 31.4 °C
26 | GACACCGAAAGGTGGTC ((((((....))).))) | -12.8 kcal/mol | 55.6 °C
27 | GACACCGAAAGGTGTGTC ((((((....)))..))) | -11.3 kcal/mol | 61.6 °C
28 | GACACCGAAAGGTTGTC ((((((....))).))) | -25.3 kcal/mol | 53.2 °C
29 | GACACGGAAACGTGTC ((((((....)))))) | -34.9 kcal/mol | 67.7 °C
30 | GACACGGGAAACCGCATC ((..(((....)))..)) | -11.1 kcal/mol | 20.4 °C
31 | GACACTGCGAAAGCAGTC (((..(((....)))))) | -8.12 kcal/mol | 31.4 °C
32 | GACAGACGAAAGTCCGTC (((.(((....))).))) | -26 kcal/mol | 47.5 °C
33 | GACAGAGAAATCTGTC ((((((....)))))) | -33.2 kcal/mol | 50.9 °C
34 | GACAGAGGAAACTCTGCC (.(((((....))))).) | -15.5 kcal/mol | 41.9 °C
35 | GACAGAGGAAACTCTGTC (((((((....))))))) | -41.3 kcal/mol | 60.6 °C
36 | GACAGAGGAAACTTTGTC ((((.((....)).)))) | -25.3 kcal/mol | 36.7 °C
37 | GACAGCACGAAAGTGGTC (((..(((....)))))) | -13.7 kcal/mol | 36 °C
38 | GACAGCCGAAAGGCAGTC (((.(((....))).))) | -22.5 kcal/mol | 60.1 °C
39 | GACAGCCGAAAGGCCGTC (((.(((....))).))) | -18.7 kcal/mol | 55 °C
40 | GACAGCGAAAGCTGCGTC ((((((....)))..))) | -10.1 kcal/mol | 48 °C
41 | GACAGCGAAAGCTTGTC ((((((....))).))) | -22 kcal/mol | 52.6 °C
42 | GACAGCGGAAACGCTGCC (.(((((....))))).) | -11.5 kcal/mol | 52.6 °C
43 | GACAGTGGAAACACCATC ((..(((....)))..)) | -10.3 kcal/mol | 19.9 °C
44 | GACATAACGAAAGTTGTC (((..(((....)))))) | -25 kcal/mol | 37.4 °C
45 | GACATACGAAAGTAGGTC (((.(((....))).))) | -39.1 kcal/mol | 52.7 °C
46 | GACATAGAAATATGTC ((((((....)))))) | -30 kcal/mol | 45.5 °C

Row | Sequence | folding enthalpy [1] | Tm [2]
47 | GACATCCGAAAGGAAGTC (((.(((....))).))) | -36.6 kcal/mol | 48.8 °C
48 | GACATCGAAAGATGTC ((((((....)))))) | -39.7 kcal/mol | 64.4 °C
49 | GACATCGGAAACGATATC ((.((((....)))).)) | -21.9 kcal/mol | 31.6 °C
50 | GACATCGGAAACGATGTC (((((((....))))))) | -44 kcal/mol | 66.6 °C
51 | GACATGCGAAAGCAAGTC (((.(((....))).))) | -25.5 kcal/mol | 53.3 °C
52 | GACCAACGAAAGTTAGTC (((.(((....))).))) | -26 kcal/mol | 38.8 °C
53 | GACCAAGGAAACCTGGTC (((((.(....).))))) | -33.4 kcal/mol | 47.2 °C
54 | GACCACGAAAGTGACGTC ((((((....)))..))) | -16.5 kcal/mol | 37.5 °C
55 | GACCACGAAAGTGTAGTC ((((((....)))..))) | -18.6 kcal/mol | 41.1 °C
56 | GACCACGAAAGTGTTGTC ((((((....)))..))) | -18.7 kcal/mol | 34.4 °C
57 | GACCACGGAAACACGGTC ((((..(....)..)))) | -30.3 kcal/mol | 35.3 °C
58 | GACCAGCGAAAGCTTGTC (((.(((....))).))) | -24 kcal/mol | 47.8 °C
59 | GACCAGGGAAACCTGGTC (((((((....))))))) | -34.4 kcal/mol | 67.5 °C
60 | GACCATGAAAATGGTC ((((((....)))))) | -36.9 kcal/mol | 61.8 °C
61 | GACCCACGAAAGTGTGTC (((.(((....))).))) | -27.4 kcal/mol | 48.9 °C
62 | GACCCAGGAAACCGGGTC (((((.(....).))))) | -32.8 kcal/mol | 52.9 °C
63 | GACCCCGAAAGGGACGTC ((((((....)))..))) | -17 kcal/mol | 40.4 °C
64 | GACCCCGAAAGGGCGGTC ((((((....)))..))) | -17.2 kcal/mol | 45.9 °C
65 | GACCCCGAAAGGGCGTC ((((((....))).))) | -36.6 kcal/mol | 56.7 °C
66 | GACCCCGGAAACGGGACC (..((((....))))..) | -8.3 kcal/mol | 28.1 °C
67 | GACCCGCGAAAGCGTGTC (((.(((....))).))) | -24 kcal/mol | 52.6 °C
68 | GACCCGGGAAACCGGATC ((.((((....)))).)) | -16.3 kcal/mol | 43.2 °C
